Screening results as filed in PubChem.
Hits are enriched below; roughly 2.6% of the tested compounds scored in any of these assays.
Wnt bcat act = activates Wnt/beta-catenin signaling in a reporter cell assay; activator, plate reader; activation, % at 9.35 µM; 300,000 tested, 1.2% active; in the data active means activation above about 30%, passing the limit was not always enough; inconclusive means no clear call, values can overlap the other calls
Vif imaging = inhibitors of HIV Vif; inhibition, % at 7.49 µM; 340,000 tested, 0.35% active; HEK293T cells, Vif self-association by quenched fluorescence, imaging, 24 h; in the data active means inhibition above about 50%, passing the limit was not always enough; inconclusive means no clear call, values can overlap the other calls; inactive means below about 31%
XiGFP reactiv = activators of X-chromosome reactivation in mouse fibroblasts; XiGFP mouse fibroblasts, % GFP-positive cells imaging, 3 d; cells co-treated with 5-aza-dC sensitizer; scaled so ellipticine positive control = 100%; 360,000 tested, 0.055% active; AID 743238; activation, % at 7.58 µM;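 active means mean normalized replicate activation at least 10% and every replicate at or above 10%; inconclusive means only one of the two criteria met; inactive means mean below 10% and not all replicates reach 10%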
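System: SV40-immortalized XiGFP fibroblast cells, line 68-5-11 / Incubation: 3-day compound exposure, then 15 min fixation at room temperature / Compound: single concentration per compound, delivered by pin transfer / Buffer or medium: DMEM plus 5-aza-dC sensitizer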
esBAF inh = inhibitors of esBAF chromatin remodeling in mouse ES cells; Bmi1-luciferase knock-in reporter, 24 h; 100% = twice the neutral-well signal; reporter increase, % at 12.5 µM; 350,000 tested, 2% active; AID 602393; in the data active means activation above about 40%; inconclusive means no clear call, values can overlap the other calls;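 further: a rise in the Bmi1 reporter signal indicates esBAF inhibition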
MITF act = MITF TRPM1 promoter activation in melanoma cells. activation, % at 12.5 µM. 300,000 tested, 0.75% active. SK-MEL-5 TRPM1-promoter luciferase, 24 h; % of positive control, neutral wells = 0;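 active means mean activation of at least 80% with every replicate also reaching 80%; inconclusive means mean reaches 80% but some replicate falls short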
Each line names hits and unclear results; the compound was inactive in the other large screens; ! = not active in a repeat.

COc1ccc(Oc2nccc(OC)c2C#N)cc1	none (no result: XiGFP reactiv)
O=C(N/N=C/c1cccc([N+](=O)[O-])c1)c1ccc2c(c1)OCCO2	Wnt bcat act 40, esBAF inh 44 (no result: XiGFP reactiv, MITF act)
CC(C)COc1ccc(C(=O)Nc2ccccc2[N+](=O)[O-])cc1	Wnt bcat act 79.6 (no result: esBAF inh)
O=C(CSc1nnc2ccccn12)N1CCc2ccccc2C1	esBAF inh 52 (no result: Wnt bcat act, XiGFP reactiv)
CCC(=O)N1CC(=O)N2[C@H](C1)[C@H](c1ccc(C#CC(C)C)cc1)[C@@H]2CO	none (no result: Wnt bcat act, Vif imaging, esBAF inh, MITF act)
COCC(=O)N(C[C@H]1N[C@H](CO)[C@@H]1c1ccc(-c2ccccc2)cc1)C(C)C	none (no result: Wnt bcat act, Vif imaging, MITF act)
O=C(NC(=S)Nn1cnnc1)c1ccccc1Cl	none (no result: esBAF inh)
C/C(N)=C(/C#N)C(=O)CSc1nnc(-c2ccc(OC(F)F)cc2)o1	esBAF inh 65.1!
O=C(Cc1nc2ccccc2[nH]1)c1ccc([N+](=O)[O-])cc1	Wnt bcat act 57.7 (no result: esBAF inh)
Cc1csc(NC(=O)c2cc(C)oc2C)n1	esBAF inh 62.8 (no result: Wnt bcat act, XiGFP reactiv)
CCC(C)(C)C1CCc2[nH]nc(C(=O)NN)c2C1 (centres undefined)	none (no result: esBAF inh, MITF act)
CCCCOc1ccc(-c2cnc3ccccc3n2)cc1	none (no result: Wnt bcat act, Vif imaging, esBAF inh)
COc1ccc(C(=O)N2CCc3ccc(NC(=O)c4ccccn4)cc3C2)cc1F	esBAF inh 52
C#CCOC(=O)CCCC(=O)Nc1ccccc1OC	Wnt bcat act 50.1 (no result: XiGFP reactiv)
COc1ccc(/C(N)=N/OC(=O)c2cccs2)cc1OC	MITF act 84 (no result: esBAF inh)
CC1CCCC(NC(=O)Cn2cc3c(n2)CCCCC3)C1C (centres undefined)	none
C[C@@H]1CN([C@@H](C)CO)C(=O)Cc2cc(NC(=O)Nc3cccc4ccccc34)ccc2O[C@H]1CN(C)C	none (no result: Wnt bcat act, Vif imaging, MITF act)
Cc1ccccc1NCc1nc2ccccc2n1C	esBAF inh inconclusive (no result: MITF act)
CCc1ccc2oc(C(=O)Nc3cccnc3)c(C)c2c1	none (no result: Wnt bcat act, XiGFP reactiv, MITF act)
O=C(Nc1ncc(Cc2cccc(Cl)c2)s1)c1cccs1	esBAF inh 47 (no result: Wnt bcat act, Vif imaging, XiGFP reactiv)
c1ccc(CSc2nnc(NC3CCCCC3)s2)cc1	Wnt bcat act 42 (no result: esBAF inh, MITF act)
Cn1c(C(=O)NCC2CCCO2)cc2oc3ccccc3c21 (centres undefined)	esBAF inh 76.3 (no result: Wnt bcat act, XiGFP reactiv)
COc1ccc(-c2nnc(-c3ccc(C)cc3)o2)cc1	Wnt bcat act 35.4
Cc1cc(C(=O)N/N=C/c2c(C)nn(-c3ccccc3)c2Cl)n[nH]1	Vif imaging 71, esBAF inh 52 (no result: MITF act)
O=C(Nc1cc(F)ccc1F)N[C@@H]1C=C[C@H](CC(=O)N2CCc3ccccc3C2)O[C@@H]1CO	none (no result: Wnt bcat act, Vif imaging, MITF act)
COC(=O)c1ccc(Nc2cc(C)nc3ccccc23)cc1	Wnt bcat act 48 (no result: esBAF inh, MITF act)
CN1/C(=C\C=C2/C(=O)Oc3ccccc3C2=O)C(C)(C)c2ccccc21	Wnt bcat act 52.3 (no result: Vif imaging, esBAF inh, MITF act)
Cc1ccc(NC(=O)c2cc(-c3cccs3)on2)cc1	Wnt bcat act 55.7 (no result: XiGFP reactiv, MITF act)
COc1ccc(-c2csc(NC(=O)Nc3ccccc3)n2)cc1	none
CCCNC(=O)Nc1ccc2c(c1)C(=O)N(C)C[C@H](OC)[C@@H](C)CN(Cc1ccc(-c3ccccn3)cc1)[C@H](C)CO2	esBAF inh 42 (no result: Wnt bcat act, Vif imaging, MITF act)
COc1ccccc1C(=O)NC(=S)Nc1cccnc1Cl	none
CC(C)NC(=O)Nc1ccc2c(c1)CC(=O)N(C)C[C@@H](C)[C@@H](CN(C)C)O2	none (no result: Wnt bcat act, Vif imaging, esBAF inh, MITF act)
CO[C@@H]1CN(C)C(=O)c2ccc(NC(=O)C3CCCCC3)cc2OC[C@@H](C)N(C(=O)Nc2ccc(C(F)(F)F)cc2)C[C@H]1C	none (no result: Wnt bcat act, Vif imaging, MITF act)
COc1ccc2cc(-c3ccn[nH]3)ccc2c1	Wnt bcat act 35
CC(C)C(=O)Nc1ccc(-c2nnc(-c3ccccc3)o2)cc1	Wnt bcat act inconclusive, MITF act inconclusive
O=C(NCCNc1ccccc1[N+](=O)[O-])c1cc(F)c(F)cc1Cl	none (no result: MITF act)
CCc1ccc(OCc2ccc(C(=O)OC)o2)cc1	Wnt bcat act 31, esBAF inh inconclusive, MITF act 89
CCc1ccc(NC(=O)COc2ccc(F)cc2C(=O)c2cnn(-c3ccccc3)c2)cc1	none (no result: esBAF inh)
COc1cccc(S(=O)(=O)N2CCC3(CC2)CN[C@@H](CO)c2c3c3ccc(OC)cc3n2C)c1	none (no result: Wnt bcat act, Vif imaging, esBAF inh, MITF act)
CCS(=O)(=O)NCC[C@H]1CC[C@H](NC(=O)Cc2ccccn2)[C@H](CO)O1	none (no result: Wnt bcat act, Vif imaging, MITF act)
CCC(=O)N1CC(=O)N2[C@H](C1)[C@H](c1ccc(-c3cccc(C(=O)N(C)C)c3)cc1)[C@@H]2CO	none (no result: Wnt bcat act, Vif imaging, esBAF inh, MITF act)
CCC(=O)N1CC2(CCN(Cc3cccnc3)CC2)c2c(n(C)c3cc(OC)ccc23)[C@@H]1CO	none (no result: Wnt bcat act, Vif imaging, esBAF inh, MITF act)
Cc1cs/c(=N/C(=S)Nc2ccccc2)n1C	MITF act 102.0 (no result: esBAF inh)
Cc1ccc(Nc2cc(C)nc(-c3ccccc3O)n2)cc1	Wnt bcat act 42, esBAF inh 53 (no result: XiGFP reactiv, MITF act)
COc1ccc(-c2cc(C(=O)Nc3ccccc3SC)no2)cc1OC	none (no result: Wnt bcat act, XiGFP reactiv)
CC(Cc1ccco1)NC(=O)c1ccc(C(F)(F)F)cc1 (centres undefined)	MITF act 128
Cc1ccc(NC(=O)CN2CCCC2c2cccn2C)c(Br)c1 (centres undefined)	MITF act 109
CN(C)CC(=O)N1CC[C@@H]2[C@H]1c1cc(Br)ccc1N(C)[C@@H]2CO	none (no result: Wnt bcat act, Vif imaging, MITF act)
CCCN1CCc2c(sc(NC(=S)NC(=O)c3ccccc3)c2C#N)C1	none (no result: esBAF inh)
COc1cccc(N=c2oc3ccc(OC)cc3cc2-c2nc3ccccc3[nH]2)c1	none (no result: XiGFP reactiv)
Cc1cc(C(=O)CSc2nc3ccc(Cl)cc3[nH]2)c(C)n1C	none (no result: Wnt bcat act, XiGFP reactiv)
CN(C)C(=O)c1cccc(-c2ccc(C3[C@H]4CNC[C@@H]3N4C(=O)Nc3cc(F)ccc3F)cc2)c1 (some centres undefined)	none (no result: Wnt bcat act, Vif imaging, esBAF inh, MITF act)
O=C(Nc1ccc(N2CCN(C(=O)c3ccco3)CC2)cc1)c1ccccc1F	none (no result: Wnt bcat act, Vif imaging, XiGFP reactiv, esBAF inh)
Cc1ccc(OCc2cc(C(=O)NCCc3cccnc3)no2)cc1C	esBAF inh 58
COc1ccc(-c2cnc3c(c2)C(=O)N([C@@H](C)CO)C[C@H](C)[C@@H](CN(C)C(=O)NC2CCCC2)O3)cc1	none (no result: Wnt bcat act, Vif imaging, MITF act)
O=C(Nc1cccc(O)c1)c1ccc(Br)c(S(=O)(=O)N2CCCCC2)c1	esBAF inh 65.7 (no result: Vif imaging, XiGFP reactiv)
CCCCCC1(C)NC(=S)N(c2ccccc2)N1 (centres undefined)	none (no result: esBAF inh)
COc1cc(OC)c(C2=Nc3ccc(Br)cc3C(c3ccccc3)N2CC(=O)NN)cc1OC (centres undefined)	Wnt bcat act 37 (no result: esBAF inh)
CC(=O)N1CCN(c2ccc(NC(=O)c3cccc(C)c3)cc2)CC1	none (no result: MITF act)
O=C(CSc1nc2ccccc2[nH]1)N1CCCCC1	MITF act 106 (no result: Wnt bcat act, XiGFP reactiv)
C[C@H]1CN([C@@H](C)CO)S(=O)(=O)c2ccc(C3=CCCCC3)cc2O[C@H]1CN(C)C(=O)Cc1ccccc1	none (no result: Wnt bcat act, Vif imaging, MITF act)
COc1ccc(-c2coc3cc(OC)ccc3c2=O)cc1	none (no result: XiGFP reactiv)
O=C(N/N=C/c1cc([N+](=O)[O-])ccc1O)c1ccc(COc2ccc3c(c2)CCC3)o1	none
O=C(Nc1ccc(SC(F)F)cc1)c1ccc(F)cc1	MITF act 87 (no result: esBAF inh)
Nc1cc[n+](CC(=O)c2ccc3c(c2)OCCO3)cc1	Vif imaging 81.6
